In brackets after ≈: the same amount, converted by molar mass.
Experiments:
Format in all cases: functional
Staphylococcus aureus [1] = test: Antibacterial activity against Staphylococcus aureus CRBIP 2121 after 18 hrs by agar dilution method; details: CRBIP 2121, 18 h
Summary of the method: (§1)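 Agar-dilution MIC against Gram-positive strains. Compounds in DMSO, geometric dilutions giving final 100−0.75 mg/L in Mueller Hinton agar. Strains grown 18 h at 37 °C in trypticase soy broth, diluted in sterile water, spotted by Steers inoculator (about 1000 UFC/spot). Plates incubated 18 h at 37 °C; DMSO blank; ofloxacin positive control. MIC = lowest concentration with no visible growth.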

Streptococcus agalactiae = test: Antibacterial activity against Streptococcus agalactiae CIP 103227 after 18 hrs by agar dilution method; details: ATCC 13813, 18 h; summary of the method: as §1
Listeria monocytogenes [2] = test: Antibacterial activity against Listeria monocytogenes N851 after 18 hrs by agar dilution method; details: N851, 18 h; summary of the method: as §1
Staphylococcus aureus [3] = test: Antibacterial activity against Staphylococcus aureus CIP 53156 after 18 hrs by agar dilution method; details: CIP 53156, 18 h; summary of the method: as §1
Bacillus cereus [4] = test: Antibacterial activity against Bacillus cereus N349 after 18 hrs by agar dilution method; details: N349, 18 h; summary of the method: as §1
Staphylococcus aureus [5] = test: Antibacterial activity against Staphylococcus aureus CIP 53154 after 18 hrs by agar dilution method; details: CIP 53154, 18 h; summary of the method: as §1
Enterococcus faecalis [6] = test: Antibacterial activity against Enterococcus faecalis CIP 103214 after 18 hrs by agar dilution method; details: CIP 103214, 18 h; summary of the method: as §1
[7] = test system: Staphylococcus saprophyticus; test: Antibacterial activity against Staphylococcus saprophyticus E260 after 18 hrs by agar dilution method; details: E260, 18 h; summary of the method: as §1
Enterococcus faecium [8] = test: Antibacterial activity against Enterococcus faecium N507 after 18 hrs by agar dilution method; details: N507, 18 h; summary of the method: as §1
Bacillus cereus [9] = test: Antibacterial activity against Bacillus cereus CIP 6624 after 18 hrs by agar dilution method; details: CIP 6624, 18 h; summary of the method: as §1
Enterococcus faecium [10] = test: Antibacterial activity against Enterococcus faecium CIP 103014 after 18 hrs by agar dilution method; details: CIP 103014, 18 h; summary of the method: as §1
Staphylococcus aureus [11] = test: Antibacterial activity against Staphylococcus aureus ATCC 9144 oxford after 18 hrs by agar dilution method; summary of the method: as §1
Enterococcus faecium [12] = test: Antibacterial activity against Enterococcus faecium N490 after 18 hrs by agar dilution method; details: N490, 18 h; summary of the method: as §1
[13] = test system: Staphylococcus lugdunensis; test: Antibacterial activity against Staphylococcus lugdunensis ATCC 43809 after 18 hrs by agar dilution method; details: ATCC 43809, 18 h; summary of the method: as §1
Bacillus cereus [14] = test: Antibacterial activity against Bacillus cereus N190 after 18 hrs by agar dilution method; details: N190, 18 h; summary of the method: as §1
Enterococcus faecalis [15] = test: Antibacterial activity against Enterococcus faecalis N520 after 18 hrs by agar dilution method; details: N520, 18 h; summary of the method: as §1
[16] = test system: Staphylococcus intermedius; test: Antibacterial activity against Staphylococcus intermedius N987 after 18 hrs by agar dilution method; details: N987, 18 h; summary of the method: as §1
Listeria monocytogenes [17] = test: Antibacterial activity against Listeria monocytogenes N836 after 18 hrs by agar dilution method; details: N836, 18 h; summary of the method: as §1
Staphylococcus aureus [18] = test: Antibacterial activity against Staphylococcus aureus CIP 483 after 18 hrs by agar dilution method; details: CIP 483, 18 h; summary of the method: as §1
Listeria monocytogenes [19] = test: Antibacterial activity against Listeria monocytogenes CIP 103575 after 18 hrs by agar dilution method; details: CIP 103575, 18 h; summary of the method: as §1
Enterococcus faecium [20] = test: Antibacterial activity against Enterococcus faecium CIP 107387 after 18 hrs by agar dilution method; details: CIP 107387, 18 h; summary of the method: as §1
Enterococcus faecalis [21] = test: Antibacterial activity against Enterococcus faecalis N518 after 18 hrs by agar dilution method; details: N518, 18 h; summary of the method: as §1
Enterococcus faecium [22] = test: Antibacterial activity against Enterococcus faecium N823 after 18 hrs by agar dilution method; details: N823, 18 h; summary of the method: as §1
Listeria monocytogenes [23] = test: Antibacterial activity against Listeria monocytogenes N783 after 18 hrs by agar dilution method; details: N783, 18 h; summary of the method: as §1
Enterococcus gallinarum [24] = test: Antibacterial activity against Enterococcus gallinarum N489 after 18 hrs by agar dilution method; details: N489, 18 h; summary of the method: as §1
[25] = test system: Staphylococcus saprophyticus; test: Antibacterial activity against Staphylococcus saprophyticus CIP 76125 after 18 hrs by agar dilution method; details: CIP 76125, 18 h; summary of the method: as §1
Staphylococcus aureus [26] = test: Antibacterial activity against Staphylococcus aureus CIP 5710 after 18 hrs by agar dilution method; details: CIP 5710, 18 h; summary of the method: as §1
Mammaliicoccus sciuri = test: Antibacterial activity against Staphylococcus sciuri N993 after 18 hrs by agar dilution method; details: N993, 18 h; summary of the method: as §1
Staphylococcus aureus [27] = test: Antibacterial activity against Staphylococcus aureus CIP 7625 after 18 hrs by agar dilution method; details: CIP 7625, 18 h; summary of the method: as §1
[28] = test system: Staphylococcus epidermidis; test: Antibacterial activity against Staphylococcus epidermidis CIP 53124 after 18 hrs by agar dilution method; details: CIP 53124, 18 h; summary of the method: as §1
MRC5 [29] = test: Cytotoxicity against human MRC5 cells assessed as growth inhibition at 10^-6 M after 72 hrs by MTS assay relative to control; details: MRC5, 72 h, read-out: GI
Summary of the method: (§2)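 Cells from ATCC; HCT-116 grown in RPMI 1640 and MRC5 in DMEM, each with 10% FCS and 1% glutamine, 37 °C, 5% CO2. Seeded at 2.5 × 10^3 cells/well, cultured 24 h, then exposed to compounds at 1 and 10 μM final for 72 h. MTS read-out, absorbance 490 nm; percent index from treated/control OD490 × 100, three experiments.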

MRC5 [30] = test: Cytotoxicity against human MRC5 cells assessed as growth inhibition at 10^-5 M after 72 hrs by MTS assay relative to control; details: MRC5, 72 h, read-out: GI; summary of the method: as §2
Enterococcus hirae = test: Antibacterial activity against Enterococcus hirae CIP 5855 after 18 hrs by agar dilution method; details: CIP 5855, 18 h; summary of the method: as §1
Enterococcus durans = test: Antibacterial activity against Enterococcus durans CIP 104999 after 18 hrs by agar dilution method; details: CIP 104999, 18 h; summary of the method: as §1
Listeria innocua = test: Antibacterial activity against Listeria innocua E044 after 18 hrs by agar dilution method; details: E044, 18 h; summary of the method: as §1
[31] = test system: Enterococcus casseliflavus; test: Antibacterial activity against Enterococcus casseliflavus N487 after 18 hrs by agar dilution method; details: N487, 18 h; summary of the method: as §1
Corynebacterium striatum = test: Antibacterial activity against Corynebacterium striatum N840 after 18 hrs by agar dilution method; details: N840, 18 h; summary of the method: as §1
HCT-116 [32] = test: Cytotoxicity against human HCT116 cells assessed as growth inhibition at 10^-5 M after 72 hrs by MTS assay relative to control; details: HCT-116, 72 h, read-out: GI; summary of the method: as §2
Enterococcus faecalis [33] = test: Antibacterial activity against Enterococcus faecalis CIP 104676 after 18 hrs by agar dilution method; details: CIP 104676, 18 h; summary of the method: as §1
Enterococcus gallinarum [34] = test: Antibacterial activity against Enterococcus gallinarum CIP 105985 after 18 hrs by agar dilution method; details: CIP 105985, 18 h; summary of the method: as §1
[35] = test system: Staphylococcus haemolyticus; test: Antibacterial activity against Staphylococcus haemolyticus CIP 8156 after 18 hrs by agar dilution method; details: CIP 8156, 18 h; summary of the method: as §1
Enterococcus faecalis [36] = test: Antibacterial activity against Enterococcus faecalis N491 after 18 hrs by agar dilution method; details: N491, 18 h; summary of the method: as §1
Bacillus cereus [37] = test: Antibacterial activity against Bacillus cereus N258 after 18 hrs by agar dilution method; details: N258, 18 h; summary of the method: as §1
Enterococcus gallinarum [38] = test: Antibacterial activity against Enterococcus gallinarum N492 after 18 hrs by agar dilution method; details: N492, 18 h; summary of the method: as §1
HCT-116 [39] = test: Cytotoxicity against human HCT116 cells assessed as growth inhibition at 10^-6 M after 72 hrs by MTS assay relative to control; details: HCT-116, 72 h, read-out: GI; summary of the method: as §2
[40] = test system: Enterococcus casseliflavus; test: Antibacterial activity against Enterococcus casseliflavus CIP 103018 after 18 hrs by agar dilution method; details: CIP 103018, 18 h; summary of the method: as §1
Bacillus spizizenii = test: Antibacterial activity against Bacillus subtilis ATCC 6633 after 18 hrs by agar dilution method; details: ATCC 6633, 18 h; summary of the method: as §1
Enterococcus faecium [41] = test: Antibacterial activity against Enterococcus faecium N733 after 18 hrs by agar dilution method; details: N733, 18 h; summary of the method: as §1
Staphylococcus aureus [42] = test: Antibacterial activity against Staphylococcus aureus ATCC 25923 after 18 hrs by agar dilution method; details: ATCC 25923, 18 h; summary of the method: as §1
Enterococcus avium = test: Antibacterial activity against Enterococcus avium CIP 104053 after 18 hrs by agar dilution method; details: CIP 104053, 18 h; summary of the method: as §1

`C=C(CC(=O)O)C(=O)C[C@H]1C(=C)CC[C@H]2C(C)(C)CCC[C@]12C` gave an MIC (Staphylococcus aureus [1]) of 100 µM (≈ 31.8 µg/mL), an MIC (Streptococcus agalactiae) of 100 µM (≈ 31.8 µg/mL) and an MIC (Listeria monocytogenes [2]) of 158 µM (≈ 50.3 µg/mL). For the same compound, the MIC (Staphylococcus aureus [3]) was 158 µM (≈ 50.3 µg/mL), the MIC (Bacillus cereus [4]) was 50 µM (≈ 15.9 µg/mL) and the MIC (Staphylococcus aureus [5]) was 158 µM (≈ 50.3 µg/mL). The MIC (Enterococcus faecalis [6]) was over 158 µM, the MIC [7] was 158 µM (≈ 50.3 µg/mL) and the MIC (Enterococcus faecium [8]) was over 158 µM. For the same compound, the MIC (Bacillus cereus [9]) was 50 µM (≈ 15.9 µg/mL), the MIC (Enterococcus faecium [10]) was over 158 µM and the MIC (Staphylococcus aureus [11]) was 158 µM (≈ 50.3 µg/mL). For the same compound, the MIC (Enterococcus faecium [12]) was 158 µM (≈ 50.3 µg/mL), the MIC [13] was 158 µM (≈ 50.3 µg/mL) and the MIC (Bacillus cereus [14]) was 25 µM (≈ 7.96 µg/mL). The MIC (Enterococcus faecalis [15]) was over 158 µM, the MIC [16] was 100 µM (≈ 31.8 µg/mL) and the MIC (Listeria monocytogenes [17]) was over 158 µM. It also gave an MIC (Staphylococcus aureus [18]) of 158 µM (≈ 50.3 µg/mL), an MIC (Listeria monocytogenes [19]) of 158 µM (≈ 50.3 µg/mL) and an MIC (Enterococcus faecium [20]) of over 158 µM. It also gave an MIC (Enterococcus faecalis [21]) of over 158 µM, an MIC (Enterococcus faecium [22]) of over 158 µM and an MIC (Listeria monocytogenes [23]) of 158 µM (≈ 50.3 µg/mL). For the same compound, the MIC (Enterococcus gallinarum [24]) was 158 µM (≈ 50.3 µg/mL), the MIC [25] was 158 µM (≈ 50.3 µg/mL) and the MIC (Staphylococcus aureus [26]) was 100 µM (≈ 31.8 µg/mL). For the same compound, the MIC (Mammaliicoccus sciuri) was 158 µM (≈ 50.3 µg/mL), the MIC (Staphylococcus aureus [27]) was 158 µM (≈ 50.3 µg/mL) and the MIC [28] was 158 µM (≈ 50.3 µg/mL). For the same compound, the inhibition of growth at 1 µM (MRC5 [29]) was 22%, the inhibition of growth at 10 µM (MRC5 [30]) was 25% and the MIC (Enterococcus hirae) was over 158 µM. For the same compound, the MIC (Enterococcus durans) was over 158 µM, the MIC (Listeria innocua) was 158 µM (≈ 50.3 µg/mL) and the MIC [31] was over 158 µM. The MIC (Corynebacterium striatum) was 158 µM (≈ 50.3 µg/mL), the inhibition of growth at 10 µM (HCT-116 [32]) was 46% and the MIC (Enterococcus faecalis [33]) was over 158 µM. For the same compound, the MIC (Enterococcus gallinarum [34]) was over 158 µM, the MIC [35] was 158 µM (≈ 50.3 µg/mL) and the MIC (Enterococcus faecalis [36]) was over 158 µM. It also gave an MIC (Bacillus cereus [37]) of 50 µM (≈ 15.9 µg/mL), an MIC (Enterococcus gallinarum [38]) of over 158 µM and an inhibition of growth at 1 µM (HCT-116 [39]) of 0%. For the same compound, the MIC [40] was over 158 µM, the MIC (Bacillus spizizenii) was 100 µM (≈ 31.8 µg/mL) and the MIC (Enterococcus faecium [41]) was over 158 µM. For the same compound, the MIC (Staphylococcus aureus [42]) was 158 µM (≈ 50.3 µg/mL) and the MIC (Enterococcus avium) was over 158 µM.
